Experimental data published in publication PMC9664485 (European journal of medicinal chemistry, 2022).
“And” between values parts separate entries of the source, which are not always exact repeats. Equal entries are not always repeated.

Experiments:
[1] = biological target: T1, PPM1A (also called PP2Cα) (Homo sapiens, UniProt P35813); assay: PPM1A phosphatase specificity assay; type: biochemical; settings: up to 100 μM; 8 nM PPM1A, 100 μM human p38α (175–185, 180pT) phosphopeptide
T1 sequence (P35813 1-382): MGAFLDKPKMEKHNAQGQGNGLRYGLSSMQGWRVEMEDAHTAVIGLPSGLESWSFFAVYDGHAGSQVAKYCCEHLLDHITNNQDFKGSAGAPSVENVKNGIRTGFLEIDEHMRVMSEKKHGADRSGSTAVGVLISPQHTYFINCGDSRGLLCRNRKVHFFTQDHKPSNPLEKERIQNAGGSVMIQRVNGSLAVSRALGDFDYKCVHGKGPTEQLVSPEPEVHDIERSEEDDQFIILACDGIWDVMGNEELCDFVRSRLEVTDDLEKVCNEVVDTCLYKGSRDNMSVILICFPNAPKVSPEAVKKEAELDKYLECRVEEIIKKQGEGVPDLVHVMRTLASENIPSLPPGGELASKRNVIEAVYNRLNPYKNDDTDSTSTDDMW
How it was run: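 Test compound or DMSO is mixed with the phosphopeptide substrate before PPM1A is added. Buffer: 50 mM Tris·HCl pH 7.5, 0.1 mM EGTA, 1 mM DTT, 1 mM CHAPS, 0.1 mg/mL BSA, 30 mM MgCl2. Incubation runs 7 min at 30 °C. Biomol Green stops the reaction, then colour develops 20 min at room temperature. Released phosphate is read at 620 nm against a phosphate standard curve.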

[2] = biological target: T2, recombinant human Wip1 (1–420) (Homo sapiens, UniProt O15297); assay: Wip1 phosphatase activity inhibition assay; type: biochemical; settings: for Hill coefficient [n]: variable slope logistic fit of Wip1 inhibition curve
T2 sequence (O15297 1-420): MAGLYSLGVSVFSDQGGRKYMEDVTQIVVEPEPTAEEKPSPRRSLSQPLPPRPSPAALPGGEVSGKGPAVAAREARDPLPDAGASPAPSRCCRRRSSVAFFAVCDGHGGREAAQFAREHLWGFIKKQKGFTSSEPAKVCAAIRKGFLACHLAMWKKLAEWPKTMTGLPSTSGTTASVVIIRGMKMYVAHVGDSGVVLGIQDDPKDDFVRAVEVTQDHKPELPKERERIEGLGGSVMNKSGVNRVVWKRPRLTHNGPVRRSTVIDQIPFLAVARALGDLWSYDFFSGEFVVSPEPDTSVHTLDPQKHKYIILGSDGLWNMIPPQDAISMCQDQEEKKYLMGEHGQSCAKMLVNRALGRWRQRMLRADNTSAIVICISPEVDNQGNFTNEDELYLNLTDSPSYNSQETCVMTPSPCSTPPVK

SMILES	inhibitory activity against PPM1A [1]	fold improvement in Wip1 inhibition ([2]; compared with 22g)	Hill coefficient [n] [2]
O=C(Nc1cccc(Cl)c1)c1cccc(CNc2ccc(C(=O)Nc3cccc(OP(=O)(O)O)c3)cc2CC2CCCCC2)c1 [Compound 40b, 3-(4-((3-((3-chlorophenyl)carbamoyl)benzyl)amino)-3-(cyclohexylmethyl)benzamido)phenyl dihydrogen phosphate]	no inhibitory activity	7 fold	1.4 ± 0.1
O=C(Nc1cccc(Cl)c1)c1cccc(CNc2ccc(C(=O)Nc3cccc(OP(=O)(O)O)c3)cc2C2CC3CCC2C3)c1 (stereo not shown) [Compound 40d, 3-(3-(bicyclo[2.2.1]heptan-2-yl)-4-((3-((3-chlorophenyl)carbamoyl)benzyl)amino)benzamido)phenyl dihydrogen phosphate]	–	–	2.3 ± 0.4
O=C(Nc1ccc2c(c1)OCO2)c1cccc(CNc2ccc(C(=O)Nc3cccc(OP(=O)(O)O)c3)cc2CC2CCCCC2)c1 [Compound 40e, 3-(4-((3-(benzo[d][1,3]dioxol-5-ylcarbamoyl)benzyl)amino)-3-(cyclohexylmethyl)benzamido)phenyl dihydrogen phosphate]	–	–	2.9 ± 0.1
O=C(Nc1cccc(F)c1)c1cccc(CNc2ccc(C(=O)Nc3cccc(OP(=O)(O)O)c3)cc2CC2CCCCC2)c1 [Compound 40f, 3-(3-(cyclohexylmethyl)-4-((3-((3-fluorophenyl)carbamoyl)benzyl)amino)benzamido)phenyl dihydrogen phosphate]	–	–	3.6 ± 0.2
O=C(Nc1cccc(Cl)c1)c1cccc(C(=O)Nc2ccc(C(=O)Nc3cccc(OP(=O)(O)O)c3)cc2CC2CCCCC2)c1 [Compound 48a, 3-(4-(3-((3-chlorophenyl)carbamoyl)benzamido)-3-(cyclohexylmethyl)benzamido)phenyl dihydrogen phosphate]	no inhibitory activity	–	5 and 5.1 ± 0.3
O=C(Nc1cccc(OP(=O)(O)O)c1)c1ccc(NC(=O)c2cccc(CNc3cccc(Cl)c3)c2)c(CC2CCCCC2)c1 [Compound 48b, 3-(4-(3-(((3-chlorophenyl)amino)methyl)benzamido)-3-(cyclohexylmethyl)benzamido)phenyl dihydrogen phosphate]	no inhibitory activity	–	2.3 ± 0.2
